Reference: BindingDB's records for doi:10.1021/jm960245f (University of Maryland, 1996)

Assays:
[1] = molecular target: T1, Steroid 17-alpha-hydroxylase/17,20 lyase (Homo sapiens, UniProt P05093); test: Inhibition of human testicular 17-alpha-hydroxylase
T1 sequence (P05093 whole entry): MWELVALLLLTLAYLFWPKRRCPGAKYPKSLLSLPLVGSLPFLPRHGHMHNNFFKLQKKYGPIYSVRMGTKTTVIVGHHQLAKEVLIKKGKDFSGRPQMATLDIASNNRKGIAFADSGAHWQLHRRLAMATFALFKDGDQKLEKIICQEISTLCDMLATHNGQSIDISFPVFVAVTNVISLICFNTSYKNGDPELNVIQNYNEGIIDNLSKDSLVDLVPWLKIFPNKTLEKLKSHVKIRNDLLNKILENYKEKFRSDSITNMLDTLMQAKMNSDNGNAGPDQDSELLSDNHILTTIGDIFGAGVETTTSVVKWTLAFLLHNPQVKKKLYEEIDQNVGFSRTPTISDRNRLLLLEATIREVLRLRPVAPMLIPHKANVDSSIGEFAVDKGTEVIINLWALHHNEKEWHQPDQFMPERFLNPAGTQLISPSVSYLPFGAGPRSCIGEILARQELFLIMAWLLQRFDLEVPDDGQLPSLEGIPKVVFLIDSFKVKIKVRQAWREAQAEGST
Outline: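 Human testicular microsomes (ca. 90 μg protein; from orchidectomy patients, stored at –70 °C, diluted in 0.1 M phosphate buffer) incubated with [7-3H]pregnenolone (400 nM) plus NADPH-generating system in phosphate buffer pH 7.4 under oxygen, 5 min, 34 °C, at four to five inhibitor concentrations. Reverse-phase HPLC with radioactivity counting; activity = conversion to 17α-hydroxypregnenolone plus DHEA. IC50 by nonlinear regression; duplicates, repeated at least once.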

[2] = molecular target: T1, Steroid 17-alpha-hydroxylase/17,20 lyase; test: Inhibition of human testicular steroid 17-alpha-hydroxylase
Outline: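 Human testicular microsomes (orchidectomy tissue from untreated prostatic cancer patients, ca. 90 μg protein) incubated with [7-³H]pregnenolone (400 nM) plus NADPH-generating system in pH 7.4 phosphate buffer under oxygen, 5 min, 34 °C, with four to five inhibitor concentrations. Reverse-phase HPLC with radioactivity counting; activity = conversion to 17α-hydroxypregnenolone plus DHEA. Duplicates, repeated at least once; IC50 by nonlinear regression.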

C[C@@H](CN=O)[C@H]1CC[C@H]2[C@@H]3CCC4=CC(=O)CC[C@]4(C)[C@H]3CC[C@]12C
IC50 [1]: 5.98 µM

CC(N=N)[C@H]1CC[C@H]2[C@@H]3CC=C4C[C@@H](O)CC[C@]4(C)[C@H]3CC[C@]12C (stereo partly drawn)
IC50 [1]: 9.98 µM

CC(N=O)C1CCC2C3CC=C4C[C@@H](O)CC[C@]4(C)C3CC[C@]12C (stereo partly drawn) [1-((3S,10R,13S)-3-Hydroxy-10,13-dimethyl-2,3,4,7,8,9,10,11,12,13,14,15,16,17-tetradecahydro-1H-cyclopenta[a]phenanthren-17-yl)-ethanone oxime]
IC50 [2]: 0.53 µM
